Measurements taken from PubChem BioAssay AID540281 (Sanford-Burnham Center for Chemical Genomics, 2011).
The whole screen tested about 2,500 compounds, of which about 1,500 (60%) were called active. So high a share suggests a set chosen from earlier hits. The list is a sample of the results. Values without a mark were called inactive.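 The calls were made as follows: active = inhibition of at least 30% at 20 µM; inactive = the rest.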 Non-standard residues stand in square brackets, D forms with d. Residues, ends and D or L forms follow the SMILES beside them. ξ: configuration not given here. ξM = CSCCC(N)C(=O)O

Each compound was assayed against Carboxy-terminal domain RNA polymerase II polypeptide A small phosphatase 1 (Homo sapiens) (UniProt Q9GZU7) (assay: SCP1 dephosphorylation blockade at one dose – biochemical, colorimetric, single concentration, confirmation (AID 540281;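 also: plate controls were DMSO with enzyme for no effect and buffer wells lacking enzyme for full effect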)). Details: recombinant SCP-1 catalytic domain, phosphate release, malachite green absorbance; at 20 µM; stronger effect = higher value.
Chain of Carboxy-terminal domain RNA polymerase II polypeptide A small phosphatase 1 (Homo sapiens) (Q9GZU7 76-261 limits assumed): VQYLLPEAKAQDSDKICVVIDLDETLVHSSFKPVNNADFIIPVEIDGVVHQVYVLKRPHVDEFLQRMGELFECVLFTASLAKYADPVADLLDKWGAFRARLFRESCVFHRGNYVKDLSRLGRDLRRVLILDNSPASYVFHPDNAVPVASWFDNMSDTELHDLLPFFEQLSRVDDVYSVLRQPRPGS
Summary of the method: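 assay system = SCP-1 catalytic fragment (residues 76-261) | timing = Enzyme–substrate reaction 45 min, room temperature | measured by = colorimetric absorbance at 630 nm of released free orthophosphate | also added = Phospho-17-mer peptide substrate | compound dosing = single 20 µM final compound concentration, 1.0% DMSO | medium = Acidic Tris acetate with 10 mM MgCl2 and Tween-20, pH 5.5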
For `N/C(=N\OC(=O)N1c2ccccc2Sc2ccccc21)c1ccc(Br)cc1`, the inhibition was 46.1% (active).
`COc1cccc2cc(-c3cc(=O)oc4cc(C)c(O)cc34)oc12` was tested, and the inhibition was 57.7% (active).
In the case of `O=C1NN(c2ccccc2)C(=O)/C1=C/c1ccc(-c2cccc(C(=O)O)c2)o1`, the inhibition is reported as 72.6% (active).
`COc1cccc(CNS(=O)(=O)c2csc(C(N)=O)c2)c1` gave an inhibition of -12.2%.
In the case of `O=C(O)c1ccc(N/N=C/c2ccc3ncccc3c2)cc1`, the inhibition is reported as 39.7% (active).
`O=C(COC(=O)c1cnc(Cl)c(Cl)c1)NCc1ccco1` was tested, and the inhibition was 44.4% (active).
In the case of `Nn1cnnc1N/N=C/c1cc([N+](=O)[O-])c(Cl)cc1Cl`, the inhibition is reported as 86.2% (active).
With `Cc1ccc(NC(=O)c2cc(-c3ccc(C)o3)nc3ccccc23)nc1` the inhibition was 67.9% (active).
In the case of `O=C(Cn1cc(/C=N/NC(=O)c2cccc(C(F)(F)F)c2)c2ccccc21)Nc1ccc(F)cc1`, the inhibition is reported as 39.4% (active).
In the case of `Cc1ccc(C2(C)NC(=O)N(CC(=O)Nc3ccccc3C(=O)N3CCCCC3)C2=O)cc1` (stereo not drawn), the inhibition is reported as -13.7%.
In the case of `C[C@H](CO)N1C[C@H](C)[C@@H](CN(C)C(=O)NC2CCCCC2)Oc2ccc(NC(=O)c3ccncc3)cc2C1=O`, the inhibition is reported as 6.94%.
In the case of `N#CC1=C(SCc2ccccc2)NC(=O)C(C#N)C12CCCC2` (stereo not drawn), the inhibition is reported as 9.2%.
`Cc1ccc(CN2CCN(c3ccccc3Cl)CC2)o1` gave an inhibition of -20%.
For `CC1=NNC(=O)C1CCC(=O)N/N=C\c1cccc(Cl)c1` (stereo not drawn), the inhibition was -18.8%.
With `O=C(Nc1cc(S(=O)(=O)N2CCCCC2)ccc1Cl)C1COc2ccccc2O1` (stereo not drawn) the inhibition was 65.1% (active).
In the case of `Cc1ccc(/C=C/C(=O)Nc2ccc([N+](=O)[O-])c(NC(=O)/C=C/c3ccc(C)o3)c2)o1`, the inhibition is reported as 66.7% (active).
Compound `O=C(CN1CCN(c2ccc(Cl)cc2)CC1)c1ccccc1` has an inhibition of -15.3%.
`O=C(Nc1cccc(F)c1)[C@@H]1CCCN1` was tested, and the inhibition was 0.82%.
`CC[n+]1c(C)n(-c2ccccc2)c2ccc(NC(C)=O)cc21` was tested, and the inhibition was 85.8% (active).
`COC(=O)CNC(=O)C(CCSC)NC(C)=O` (stereo not drawn) (Ac-[ξM]-Gly-OMe) showed an inhibition of -12.9%.
`COc1ccc(Cc2nnc(NC(=O)Cc3cccs3)s2)cc1` was tested, and the inhibition was 77.3% (active).
In the case of `O=C(Nc1cccc(F)c1)c1cc(-c2ccco2)nc2ccccc12`, the inhibition is reported as 50.4% (active).
For `Cc1cc(C(=O)OCC(=O)NCc2ccco2)c(C)n1-c1ccccc1`, the inhibition was 67.3% (active).
In the case of `O=C(Cn1nnc(-c2ccc3c(c2)OCO3)n1)NCc1ccco1`, the inhibition is reported as 30.9% (active).
For `C[C@H](CO)N1C[C@H](C)[C@H](CN(C)C(=O)Nc2ccc(C(F)(F)F)cc2)Oc2c(NC(=O)c3ccncc3)cccc2C1=O`, the inhibition was 44.3% (active).
Work on `O=C(CNC(=O)C(c1ccccc1)c1ccccc1)N/N=C\c1ccc2c(c1)OCO2` yielded an inhibition of -8.05%.
For `Cc1nnc(SCC(=O)Nc2ccc(S(=O)(=O)Nc3ccc(Cl)nn3)cc2)s1`, the inhibition was 58.2% (active).
For `COc1ccc(Cl)cc1NC(=O)CCS(=O)(=O)c1ccc(Br)cc1`, the inhibition was 62.9% (active).
